Test results published in ChEMBL document CHEMBL1765016, “Indolylarylsulfones as HIV-1 non-nucleoside reverse transcriptase inhibitors: new cyclic substituents at indole-2-carboxamide” (J Med Chem, 2011).

How the values were obtained:
[1] = tested on: Human immunodeficiency virus 2; experiment: Antiviral activity against HIV2 isolate ROD infected in human CEM cells assessed as inhibition of virus-induced cytopathicity after 4 days by microscopic analysis; format: functional, organism-based; settings: Human immunodeficiency virus 2, ISOLATE ROD, CCRF-CEM, 96 h
Method in brief: (§1)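 CEM cells (~3 × 10⁵ cells/mL) infected with ~100 CCID₅₀ virus per mL, seeded into wells with compound dilutions. Syncytia (giant cell) formation scored microscopically after 4 days at 37 °C. EC₅₀ is the concentration protecting cells by 50%. Values are means of two experiments in triplicate.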

[2] = tested on: Human immunodeficiency virus 1; experiment: Antiviral activity against wild type HIV1 3B infected in human CEM cells assessed as inhibition of virus-induced cytopathicity after 4 days by microscopic analysis; format: functional, organism-based; settings: Human immunodeficiency virus 1, 3B, CCRF-CEM, 96 h; method in brief: as §1
[3] = target: Human immunodeficiency virus type 1 reverse transcriptase (Human immunodeficiency virus 1, UniProt Q72547, Y181I); experiment: Inhibition of HIV1 reverse transcriptase Y181I mutant expressed in Escherichia coli assessed as incorporation of [3H]dTTP into poly(rA)/oligo(dT) by scintillation counting
Method in brief: (§2)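 The RT was recombinant p66(His)/p51 heterodimer, mutant form, expressed in E. coli. TCA-precipitable radioactivity on GF/C filters was read by scintillation. IC50 is the concentration giving 50% inhibition.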

[4] = target: Human immunodeficiency virus type 1 reverse transcriptase (Human immunodeficiency virus 1, UniProt Q72547, K103N); experiment: Inhibition of HIV1 reverse transcriptase K103N mutant expressed in Escherichia coli assessed as incorporation of [3H]dTTP into poly(rA)/oligo(dT) by scintillation counting; method in brief: as §2
[5] = target: Human immunodeficiency virus type 1 reverse transcriptase (Human immunodeficiency virus 1, UniProt Q72547, L100I); experiment: Inhibition of HIV1 reverse transcriptase L100I mutant expressed in Escherichia coli assessed as incorporation of [3H]dTTP into poly(rA)/oligo(dT) by scintillation counting; method in brief: as §2
[6] = target: Human immunodeficiency virus type 1 reverse transcriptase (Human immunodeficiency virus 1, UniProt Q72547); experiment: Inhibition of HIV1 wild type reverse transcriptase expressed in Escherichia coli assessed as incorporation of [3H]dTTP into poly(rA)/oligo(dT) by scintillation counting
Method in brief: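 Template was poly(rA)/oligo(dT) 10:1 (0.3 μM 3′-OH ends) with 10 μM [³H]dTTP, at 37 °C. TCA-precipitable counts were taken on GF/C filters. IC₅₀ is 50% inhibition of RT activity.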

[7] = Selectivity index, CC50 for human CEM cells to IC50 for HIV1 3B; format: functional, CCRF-CEM
Method in brief: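 Ratio of CC₅₀ (Coulter count, mock-infected CEM) to EC₅₀ (CEM, HIV-1 IIIB, microscopic syncytia scoring at day 4).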

[8] = Cytotoxicity against human CEM cells by coulter counter analysis; format: cell-based; settings: CEM (CCRF-CEM) cells
Method in brief: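 Mock-infected CEM cultures with compound, cell number counted by Coulter counter as percent of untreated control. CC₅₀ (50% reduction in proliferation) was read from plots against concentration. Values are means of two experiments in triplicate.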

SMILES	EC50 [1]	EC50 [2]	IC50 [3]	IC50 [4]	IC50 [5]	IC50 [6]	Selectivity Index [7]	CC50 [8]
Cc1cc(C)cc(S(=O)(=O)c2c(C(=O)NCCc3ccccc3)[nH]c3ccc([N+](=O)[O-])cc23)c1	> 50 µM	0.0068 µM	> 40 µM	> 40 µM	0.04 µM	0.06 µM	>72529	> 500 µM
Cc1cc(C)cc(S(=O)(=O)c2c(C(=O)NCCOc3ccccc3)[nH]c3ccc(Cl)c(F)c23)c1	> 2 µM	0.019 µM	> 40 µM	18.5 µM	0.068 µM	0.066 µM	549	11 µM
Cc1cc(C)cc(S(=O)(=O)c2c(C(=O)NCCc3ccccc3)[nH]c3ccc(Cl)c(F)c23)c1	> 10 µM	0.014 µM					1214	17 µM
Cc1cc(C)cc(S(=O)(=O)c2c(C(=O)NCCOc3ccccc3)[nH]c3ccc(Br)cc23)c1	> 25 µM	0.029 µM	> 40 µM	> 40 µM	> 40 µM	4.72 µM	>17241	> 500 µM
Cc1cc(C)cc(S(=O)(=O)c2c(C(=O)NCN3CCCCC3)[nH]c3ccc(Br)cc23)c1	> 2 µM	0.0037 µM	0.497 µM	0.125 µM	0.019 µM	0.03 µM	2703	10 µM
Cc1cc(C)cc(S(=O)(=O)c2c(C(=O)NCN3CCOCC3)[nH]c3ccc([N+](=O)[O-])cc23)c1	≥ 10 µM	0.0058 µM	1.6 µM	0.864 µM	0.099 µM	0.15 µM	7931	46 µM
Cc1cc(C)cc(S(=O)(=O)c2c(C(=O)NCCn3cccc3)[nH]c3ccc(Cl)c(F)c23)c1	> 10 µM	0.0055 µM	3.7 µM	0.17 µM	0.03 µM	0.018 µM	1782	9.8 µM
Cc1cc(C)cc(S(=O)(=O)c2c(C(=O)NCN3CCCC3)[nH]c3ccc(Br)cc23)c1	> 2 µM	0.0013 µM	0.418 µM	0.067 µM	0.014 µM	0.008 µM	7385	9.6 µM
Cc1cc(C)cc(S(=O)(=O)c2c(C(=O)NCCOc3ccccc3)[nH]c3ccc([N+](=O)[O-])cc23)c1	> 2 µM	0.029 µM	> 40 µM	> 40 µM	> 40 µM	0.95 µM	>17241	> 500 µM
Cc1cc(C)cc(S(=O)(=O)c2c(C(=O)NCN3CCCC3)[nH]c3ccc([N+](=O)[O-])cc23)c1	7.8 µM	0.0025 µM	1.02 µM	0.287 µM	0.054 µM	0.034 µM	4800	12 µM
O=C1Nc2ccc(Cl)cc2[C@@](C#CC2CC2)(C(F)(F)F)O1 [EFAVIRENZ]	> 10 µM	0.0015 µM					>6667	> 10000 µM
Cc1cc(C)cc(S(=O)(=O)c2c(C(=O)NCCc3ccccc3)[nH]c3ccc(Br)cc23)c1	> 2 µM	0.014 µM	> 40 µM	1.68 µM	0.023 µM	0.128 µM	29214	409 µM
Cc1cc(C)cc(S(=O)(=O)c2c(C(=O)NCN3CCCC3)[nH]c3ccc(Cl)c(F)c23)c1	> 2 µM	0.0039 µM					2385	9.3 µM
Cc1ccnc2c1NC(=O)c1cccnc1N2C1CC1 [NEVIRAPINE]	> 10 µM	0.0192 µM					>520	> 10000 µM
Cc1cc(C)cc(S(=O)(=O)c2c(C(=O)NCCN3CCOCC3)[nH]c3ccc(Cl)c(F)c23)c1	> 10 µM	0.013 µM	> 40 µM	6.37 µM	0.747 µM	0.711 µM	846	11 µM
Cc1cc(C)cc(S(=O)(=O)c2c(C(=O)NCCn3cccc3)[nH]c3ccc(Br)cc23)c1	> 10 µM	0.0064 µM					22813	146 µM
Cc1cc(C)cc(S(=O)(=O)c2c(C(=O)NCN3CCOCC3)[nH]c3ccc(Br)cc23)c1	> 10 µM	0.0034 µM	4.3 µM	0.863 µM	0.1 µM	0.168 µM	10294	35 µM
Cc1cc(C)cc(S(=O)(=O)c2c(C(=O)NCc3ccccc3)[nH]c3ccc(Cl)c(F)c23)c1	> 2 µM	0.0058 µM	> 40 µM	0.144 µM	0.04 µM	0.04 µM	2586	15 µM
Cc1cc(C)cc(S(=O)(=O)c2c(C(=O)NCCN3CCOCC3)[nH]c3ccc(Br)cc23)c1	> 50 µM	0.17 µM	> 40 µM	1.36 µM	0.108 µM	0.063 µM	2406	409 µM
Cc1cc(C)cc(S(=O)(=O)c2c(C(=O)NCCN3CCCC3)[nH]c3ccc(Cl)c(F)c23)c1	> 2 µM	0.028 µM	> 40 µM	2.41 µM	1.55 µM	0.158 µM	229	6.4 µM
Cc1cc(C)cc(S(=O)(=O)c2c(C(=O)NCCN3CCCC3)[nH]c3ccc(Br)cc23)c1	> 2 µM	0.016 µM	> 40 µM	0.697 µM	0.315 µM	0.065 µM	351	5.6 µM
Cc1cc(C)cc(S(=O)(=O)c2c(C(=O)NCN3CCCCC3)[nH]c3ccc([N+](=O)[O-])cc23)c1	7.5 µM	0.0031 µM	0.999 µM	0.307 µM	0.01 µM	0.013 µM	3871	12 µM
Cc1cc(C)cc(S(=O)(=O)c2c(C(=O)NCCn3cccc3)[nH]c3ccc([N+](=O)[O-])cc23)c1	> 50 µM	0.0069 µM	> 40 µM	0.272 µM	0.023 µM	0.034 µM	32754	226 µM
Cc1cc(C)cc(S(=O)(=O)c2c(C(=O)NCN3CCOCC3)[nH]c3ccc(Cl)c(F)c23)c1	> 10 µM	0.0025 µM	10.2 µM	1.17 µM	0.241 µM	0.08 µM	15200	38 µM
Cc1cc(C)cc(S(=O)(=O)c2c(C(=O)NCCN3CCCC3)[nH]c3ccc([N+](=O)[O-])cc23)c1	> 10 µM	0.016 µM	> 40 µM	1.35 µM	0.594 µM	0.28 µM	1313	21 µM
Cc1cc(C)cc(S(=O)(=O)c2c(C(=O)NCCN3CCOCC3)[nH]c3ccc([N+](=O)[O-])cc23)c1	4.9 µM	0.008 µM	> 40 µM	> 40 µM	0.421 µM	0.055 µM	5250	42 µM
Cc1cc(C)cc(S(=O)(=O)c2c(C(=O)NCCN3CCOCC3)[nH]c3ccc(Cl)cc23)c1	> 2 µM	0.0088 µM	> 40 µM	6.68 µM	0.225 µM	0.099 µM	5682	50 µM
Cc1cc(C)cc(S(=O)(=O)c2c(C(=O)NCN3CCCCC3)[nH]c3ccc(Cl)c(F)c23)c1	> 10 µM	0.0039 µM					8205	32 µM
